Experimental data reported in ChEMBL document CHEMBL3877273, “Synthesis and evaluation of N-substituted 2-amino-4,5-diarylpyrimidines as selective adenosine A1 receptor antagonists” (Eur J Med Chem, 2017).

How the values were obtained:
[1] = biological target: T1, Adenosine receptor A2a (Homo sapiens, UniProt P29274); experiment: Displacement of [3H]ZM241385 from recombinant human adenosine A2A receptor expressed in HEK293 cell membranes after 2 hrs by beta scintillation counting method
Summary of the method: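 Membranes from HEK293 cells stably expressing human A2A receptor were used in radioligand competition with [3H]ZM241385. Ki was reported as mean ± SEM, n = 3.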

[2] = biological target: T2, Adenosine receptor A1 (Homo sapiens, UniProt P30542); experiment: Displacement of [3H]DPCPX from recombinant human adenosine A1 receptor expressed in CHO cell membranes after 1 hr by beta scintillation counting method
T2 sequence (P30542 whole entry): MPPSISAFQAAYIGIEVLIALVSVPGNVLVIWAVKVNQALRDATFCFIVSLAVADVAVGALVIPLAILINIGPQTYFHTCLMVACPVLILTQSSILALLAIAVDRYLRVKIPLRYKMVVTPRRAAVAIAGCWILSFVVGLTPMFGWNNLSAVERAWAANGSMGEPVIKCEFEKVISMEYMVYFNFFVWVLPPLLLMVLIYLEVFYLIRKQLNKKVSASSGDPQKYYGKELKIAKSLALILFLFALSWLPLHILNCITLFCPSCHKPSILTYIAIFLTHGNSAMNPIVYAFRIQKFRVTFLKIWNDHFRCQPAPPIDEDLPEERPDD

[3] = biological target: T1, Adenosine receptor A2a; experiment: Displacement of [3H]ZM241385 from recombinant human adenosine A2A receptor expressed in HEK293 cell membranes at 1 uM after 2 hrs by beta scintillation counting method relative to control
Summary of the method: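 Single-concentration screen on membranes from HEK293 cells stably expressing human A2A receptor. Test ligand at 1 µM, measured against specific [3H]ZM241385 binding and given as % displacement. Two independent experiments (n = 2), each value reported.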

[4] = biological target: T3, Adenosine receptor A2b (Homo sapiens) (UniProt P29275); experiment: Displacement of [3H]PSB603 from recombinant human adenosine A2B receptor expressed in CHO cell membranes at 1 uM after 1 hr by beta scintillation counting method relative to control
T3 sequence (whole entry): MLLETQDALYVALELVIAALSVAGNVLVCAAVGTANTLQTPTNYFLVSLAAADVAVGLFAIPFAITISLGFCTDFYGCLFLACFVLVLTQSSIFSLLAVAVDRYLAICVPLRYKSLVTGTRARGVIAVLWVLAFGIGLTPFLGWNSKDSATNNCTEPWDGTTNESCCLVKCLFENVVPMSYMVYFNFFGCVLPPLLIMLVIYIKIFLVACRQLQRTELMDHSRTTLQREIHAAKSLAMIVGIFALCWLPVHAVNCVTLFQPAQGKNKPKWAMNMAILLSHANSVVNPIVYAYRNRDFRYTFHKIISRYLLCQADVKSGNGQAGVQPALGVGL

[5] = biological target: T2, Adenosine receptor A1; experiment: Inverse agonist activity at recombinant human adenosine A1 receptor expressed in CHO cell membranes assessed as […] of [35S]GTPgammaS binding preincubated for 30 mins followed by [35S]GTPgammaS addition measured after 90 mins by beta scintillation counting method; type: functional
[6] = biological target: T4, Adenosine receptor A3 (Homo sapiens) (UniProt P0DMS8); experiment: Displacement of [3H]PSB11 from recombinant human adenosine A3 receptor expressed in CHO cell membranes at 1 uM after 1 hr by […] method relative to control
T4 sequence (whole entry): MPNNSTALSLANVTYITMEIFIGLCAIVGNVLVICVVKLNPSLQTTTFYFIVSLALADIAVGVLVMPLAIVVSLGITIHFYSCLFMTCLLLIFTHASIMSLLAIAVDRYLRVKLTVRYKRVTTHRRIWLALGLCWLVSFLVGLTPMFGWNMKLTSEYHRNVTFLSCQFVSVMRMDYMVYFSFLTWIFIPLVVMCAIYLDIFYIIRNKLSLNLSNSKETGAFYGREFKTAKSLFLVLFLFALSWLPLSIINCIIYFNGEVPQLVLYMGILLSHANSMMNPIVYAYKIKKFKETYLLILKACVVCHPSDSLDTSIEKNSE

[7] = biological target: T5, Adenosine receptor A2b (Homo sapiens, UniProt P29275); experiment: Displacement of [3H]PSB603 from recombinant human adenosine A2B receptor expressed in CHO cell membranes after 1 hr by beta scintillation counting method
T5 sequence (P29275 whole entry): T3 sequence (whole entry)

T1 sequence (P29274 whole entry): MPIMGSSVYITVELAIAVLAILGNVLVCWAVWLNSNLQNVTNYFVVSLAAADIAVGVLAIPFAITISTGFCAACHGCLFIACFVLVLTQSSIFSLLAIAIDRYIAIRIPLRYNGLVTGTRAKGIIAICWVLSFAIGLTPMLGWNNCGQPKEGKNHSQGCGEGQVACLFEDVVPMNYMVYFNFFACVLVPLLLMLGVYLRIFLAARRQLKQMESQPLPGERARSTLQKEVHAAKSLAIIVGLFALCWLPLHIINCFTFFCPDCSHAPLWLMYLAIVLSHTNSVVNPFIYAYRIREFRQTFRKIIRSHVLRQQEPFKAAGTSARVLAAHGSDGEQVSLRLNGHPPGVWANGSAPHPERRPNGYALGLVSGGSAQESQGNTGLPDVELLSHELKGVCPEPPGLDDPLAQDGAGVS

SMILES | Ki [1] | Ki [2] | also measured
Nc1ncc(-c2ccc(O)c(Cl)c2)c(-c2ccccc2)n1 | 1.3 nM | 0.46 nM | –
Nc1ncc(-c2ccc(Cl)c(Cl)c2)c(-c2ccccc2)n1 | – | 38 nM | inhibition [3]: 41%
O[C@H]1CC[C@H](Nc2ncc(-c3cccc(Cl)c3)c(-c3ccccc3)n2)CC1 | – | 30 nM | inhibition [3]: 1.4%; inhibition [4]: 27%; EC50 [5]: 278 nM; inhibition [6]: 3%
COc1ccc(-c2cnc(N)nc2-c2ccccc2)cc1Cl | 251 nM | 30 to 95 nM | –
Nc1ncc(-c2cccc(Cl)c2)c(-c2ccccc2)n1 | 120 nM | 55 nM | –
O[C@H]1CC[C@H](Nc2ncc(-c3ccnc(C4CC4)c3)c(-c3ccccc3)n2)CC1 | 65 nM | 1.06 nM | –
CCCC(=O)Nc1ncc(-c2cccc(Cl)c2)c(-c2ccccc2)n1 | – | 106 nM | –
Nc1ncc(-c2ccnc(C3CC3)c2)c(-c2ccccc2)n1 | 36 nM | 1.76 nM | –
Nc1ncc(-c2ccncc2)c(-c2ccccc2)n1 | 108 nM | 17 nM | –
COc1cccc(-c2cnc(N)nc2-c2ccccc2)c1 | 154 nM | 54 nM | –
OCCNc1ncc(-c2cccc(Cl)c2)c(-c2ccccc2)n1 | – | 180 nM | –
O[C@H]1CC[C@H](Nc2ncc(-c3ccc4ccccc4c3)c(-c3ccccc3)n2)CC1 | – | – | inhibition [4]: 48%; IC50 [7]: 1000 nM; EC50 [5]: 166 nM; inhibition [6]: 9%
Oc1ccc(-c2cnc(N[C@H]3CC[C@H](O)CC3)nc2-c2ccccc2)cc1Cl | 7.2 nM | – | –

The remaining compounds from weak to strong by Ki [2], led by results:

Ki [1] | Ki [2] | SMILES | also measured
– | 205 nM | Cc1cccc(-c2cnc(N)nc2-c2ccccc2)c1 | –
– | 160 nM | Nc1ncc(-c2ccc(F)cc2)c(-c2ccccc2)n1 | –
– | 144 nM | Nc1ncc(-c2cccc(O)c2)c(-c2ccccc2)n1 | –
– | 130 nM | OCCCCNc1ncc(-c2cccc(Cl)c2)c(-c2ccccc2)n1 | inhibition [3]: 13%
– | 104 nM | COc1ccc(-c2cnc(N)nc2-c2ccccc2)cc1OC | –
– | 94 nM | Clc1cccc(-c2cnc(NC3CCCC3)nc2-c2ccccc2)c1 | inhibition [3]: 23%
– | 59 nM | OCCCNc1ncc(-c2cccc(Cl)c2)c(-c2ccccc2)n1 | inhibition [3]: 9.5%
129 nM | 18 nM | Nc1ncc(-c2ccc3ccccc3c2)c(-c2ccccc2)n1 | –
98 nM | 14 nM | Nc1ncc(-c2cccc(C(F)(F)F)c2)c(-c2ccccc2)n1 | –
4.7 nM | 12 nM | Nc1ncc(-c2ccc(O)c(O)c2)c(-c2ccccc2)n1 | –
1.3 nM | 1.4 nM | Nc1ncc(-c2ccc(O)cc2)c(-c2ccccc2)n1 | –
